Source: ChEMBL document CHEMBL1155208 (Eur J Med Chem, 2009)

Key:
Rattus norvegicus [1] = assay: Antiamnesic activity against scopolamine-induced memory loss in Wistar rat assessed as latency time at 0.1 mg/kg, ip measured for 15 mins by passive avoidance step-down task test; type: functional; parameters: unit not given beside the values; conditions: route intraperitoneal
Outline: (§1)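 Male Wistar rats (200-250 g), scopolamine 0.4 mg/kg ip to induce memory loss; test compound 0.1 mg/kg ip given together with scopolamine. Passive avoidance step-down task run in a rodent memory evaluator. Read-outs: basal latency (s) to reach the shock-free zone over trials I-III, memory latency (s) and number of mistakes, given as mean ± S.E.M.; p < 0.005 taken as significant.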

Rattus norvegicus [2] = assay: Antiamnesic activity against scopolamine-induced memory loss in Wistar rat assessed as number of mistake done at 0.1 mg/kg, ip measured for 15 mins by passive avoidance step-down task test; type: functional; conditions: route intraperitoneal; outline: as §1
Rattus norvegicus [3] = assay: Effect on scopolamine-induced memory loss and learning impairment in Wistar rat assessed as transfer latency at 0.1 mg/kg, ip after 30 mins by elevated plus maze test; type: functional; parameters: unit not given beside the values; conditions: route intraperitoneal
Outline: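 Male Wistar rats on an elevated plus maze. Scopolamine 0.4 mg/kg ip; test compound 0.1 mg/kg ip given together with scopolamine 30 min before exploration; controls received distilled water. On day 1 each rat explored the maze for 90 s. Transfer latency was measured on day 1 (TL1, learning) and on day 2 in the same animals (TL2, memory), and the average was reported.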

Rattus norvegicus [4] = assay: Antiamnesic activity against scopolamine-induced memory loss in Wistar rat assessed as time taken to reach shock free zone at 0.1 mg/kg, ip measured for 15 mins by passive avoidance step-down task test; type: functional; parameters: unit not given beside the values; conditions: route intraperitoneal; outline: as §1
[5] = molecular target: T1, Muscarinic acetylcholine receptor M1 (Rattus norvegicus, UniProt P08482); assay: Displacement of [3H]QNB from muscarinic M1 receptor in Wistar rat brain cortex membrane after 2 hrs by liquid scintillation counting; type: cell membranes
T1 sequence (P08482 whole entry): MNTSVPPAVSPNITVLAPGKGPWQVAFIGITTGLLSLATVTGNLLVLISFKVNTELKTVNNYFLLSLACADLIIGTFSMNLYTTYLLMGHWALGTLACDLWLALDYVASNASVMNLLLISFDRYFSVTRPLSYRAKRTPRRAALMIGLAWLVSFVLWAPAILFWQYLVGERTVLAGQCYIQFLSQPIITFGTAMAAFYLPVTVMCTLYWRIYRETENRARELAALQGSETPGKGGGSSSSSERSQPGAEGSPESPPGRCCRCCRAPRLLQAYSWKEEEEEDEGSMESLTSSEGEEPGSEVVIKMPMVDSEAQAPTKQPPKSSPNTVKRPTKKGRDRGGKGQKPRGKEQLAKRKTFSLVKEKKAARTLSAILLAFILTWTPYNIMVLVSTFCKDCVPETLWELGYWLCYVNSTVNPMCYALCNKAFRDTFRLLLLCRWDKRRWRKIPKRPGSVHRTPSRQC

Rattus norvegicus [6] = assay: Acute toxicity in po dosed rat assessed as death after 1 week; type: organism-based; conditions: in vivo, 168 h
Outline: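 Rats fasted 16 h, six per group, given various oral doses; deaths recorded daily over 1 week of observation after treatment.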

Compound | Activity (Rattus norvegicus [1]) | Activity (Rattus norvegicus [2]) | Activity (Rattus norvegicus [3]) | Activity (Rattus norvegicus [4]) | IC50 [5] [µM] | Ki [5] [µM] | Activity (Rattus norvegicus [6])
CN1CCC=C(C2SCC(=O)N2c2ccc(C(=O)O)cc2)C1 (stereo unspecified) | 4 | 14 | 18 | 6 | 74 | 37 | Non-toxic
CC(C)N1C(=O)CSC1C1=CCCN(C)C1 (stereo unspecified) | 3 | 30 | 35 | 8 | 579 | 97 | Non-toxic
CN1CCC=C(C2SCC(=O)N2c2ccc(Br)cc2)C1 (stereo unspecified) | 3 | 29 | 38 | 7 | 536 | 122 | Non-toxic
CN1CCC=C(C2SCC(=O)N2c2ccc([N+](=O)[O-])cc2)C1 (stereo unspecified) | 4 | 25 | 21 | 7 | 158 | 43 | Non-toxic
CN1CCC=C(C2SCC(=O)N2c2ccccc2)C1 (stereo unspecified) | 4 | 32 | 44 | 8 | 886 | 105 | Non-toxic
CN1CCC=C(C2SCC(=O)N2c2ccc(Nc3ccccc3)cc2)C1 (stereo unspecified) | 3 | 16 | 14 | 5 | 48 | 19 | Non-toxic
CN1CCC=C(C2SCC(=O)N2c2cccc(O)c2)C1 (stereo unspecified) | 3 | 23 | 22 | 6 | 563 | 102 | Non-toxic
CCCCCCN1C(=O)CSC1C1=CCCN(C)C1 (stereo unspecified) | 4 | 21 | 30 | 7 | 632 | 110 | Non-toxic
CCN1C(=O)CSC1C1=CCCN(C)C1 (stereo unspecified) | 2 | 21 | 45 | 4 | 670 | 230 | Non-toxic
CN1CCC=C(C2SCC(=O)N2Cc2ccccc2)C1 (stereo unspecified) | 4 | 30 | 19 | 7 | 789 | 149 | Non-toxic
Cc1ccc(N2C(=O)CSC2C2=CCCN(C)C2)c([N+](=O)[O-])c1 (stereo unspecified) | 3 | 25 | 40 | 5 | 626 | 125 | Non-toxic
CCCCN1C(=O)CSC1C1=CCCN(C)C1 (stereo unspecified) | 4 | 12 | 17 | 5 | 68 | 32 | Non-toxic
CN1CCC=C(C2SCC(=O)N2c2ccc(Cl)cc2)C1 (stereo unspecified) | 3 | 28 | 42 | 3 | 653 | 200 | Non-toxic
